ARFGAP1 inh: inhibitors of rat ARFGAP1 GAP activity, primary screen, biochemical, fluorescence polarization, GDP tracer; 360,000 compounds, 0.26% hits; inhibition, % at 16.5 µM; AID 651572, 2012; Arfgap1-stimulated ARF1 GTP hydrolysis, GDP FP detection; ADP-ribosylation factor GTPase-activating protein 1 (Rattus norvegicus), Q62848;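 active means inhibition above a per-plate limit, mean inhibition of low control wells plus 3 SD, cut at about 25% in these data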;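 further: 0% = DMSO wells with enzyme and 100% = wells lacking Arfgap1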
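Material – truncated rat Arfgap1 GAP domain · Buffer or medium – HEPES-based buffer, pH 7.5 · Reagent – human ARF1(Δ1-17)-GTP substrate · Dosing – 16.5 µM single point, 1.26% DMSO · Schedule – GTP hydrolysis reaction 2 h at 25 °C · Technique – GDP detection by fluorescence polarization · Benchmarks – No-Arfgap1 wells (100%) versus DMSO full-reaction wells (0%) · Repeats – single replicate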
PAFAH1B2 inh: PAFAH1B2 enzyme inhibitors, primary screen, biochemical, fluorescence polarization, human; Platelet-activating factor acetylhydrolase IB subunit alpha2 (Homo sapiens), P68402; recombinant PAFAH1B2, FP-rhodamine activity probe; inhibition, % at 3.39 µM; 340,000 compounds, 1.2% hits; AID 492953, 2010;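 active means inhibition above the mean of all tested compounds plus 3 SD, cut at about 24% in these data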;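 further: 0% = enzyme with DMSO and 100% = wells lacking PAFAH1B2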
pPAFAH inh: pPAFAH enzyme inhibitors, primary screen, biochemical, fluorescence polarization, human; Platelet-activating factor acetylhydrolase (Homo sapiens), Q13093; recombinant pPAFAH, FP-rhodamine probe fluorescence polarization; inhibition, % at 3.39 µM; 330,000 compounds, 1.5% hits; AID 463082, 2010;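 active means inhibition above the mean inhibition across the screen plus 3 SD, cut at about 25% in these data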;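 further: inhibitors block binding of the rhodamine activity-based probe so polarization drops; 0% = enzyme with DMSO and 100% = wells lacking pPAFAH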
PAFAH2 FP inh: PAFAH2 enzyme inhibitors, primary screen, biochemical, fluorescence polarization, human | recombinant PAFAH2, FP-rhodamine activity probe | inhibition, % at 3.39 µM | 340,000 compounds, 0.99% hits;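 active means inhibition above the mean over all tested compounds plus 3 SD, cut at about 30% in these data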;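 further: inhibitors block probe labeling of enzyme so polarization drops; 0% = enzyme with DMSO and 100% = wells lacking PAFAH2 protein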
ASAP1 GAP inh: inhibitors of human ASAP1 ArfGAP activity, primary screen, biochemical, fluorescence polarization; Arf-GAP with SH3 domain, ANK repeat and PH domain-containing protein 1 (Homo sapiens), …; ASAP1-stimulated ARF1 GTP hydrolysis, GDP FP detection; inhibition, % at 16.5 µM; 360,000 compounds, 0.19% hits; in the data active means inhibition above about 25%;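 further: 0% = vehicle with enzyme and substrate and 100% = no enzyme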
Target sequence (Q9ULH1 325-724 limits assumed): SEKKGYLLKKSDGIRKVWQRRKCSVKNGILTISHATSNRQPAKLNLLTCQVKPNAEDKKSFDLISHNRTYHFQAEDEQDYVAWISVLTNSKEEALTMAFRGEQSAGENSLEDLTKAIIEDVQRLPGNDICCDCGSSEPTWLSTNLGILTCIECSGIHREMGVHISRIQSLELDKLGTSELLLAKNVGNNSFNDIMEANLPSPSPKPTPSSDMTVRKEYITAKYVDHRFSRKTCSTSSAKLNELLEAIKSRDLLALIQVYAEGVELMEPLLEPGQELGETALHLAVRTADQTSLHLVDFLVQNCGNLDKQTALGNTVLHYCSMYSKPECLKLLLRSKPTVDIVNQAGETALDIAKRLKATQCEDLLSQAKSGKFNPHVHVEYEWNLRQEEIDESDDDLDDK
PAFAH1B3 inh: PAFAH1B3 enzyme inhibitors, primary screen, biochemical, fluorescence polarization, human; Platelet-activating factor acetylhydrolase IB subunit alpha1 (Homo sapiens), Q15102; recombinant PAFAH1B3, FP-rhodamine probe; inhibition, % at 3.39 µM; 340,000 compounds, 0.28% hits; AID 492972, 2010;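 active means inhibition above the screen-wide average of all tested compounds plus 3 SD, cut at about 25% in these data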;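 further: 0% = enzyme with DMSO only and 100% = wells lacking PAFAH1B3 protein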
Target sequence (Q15102 whole entry, looked up): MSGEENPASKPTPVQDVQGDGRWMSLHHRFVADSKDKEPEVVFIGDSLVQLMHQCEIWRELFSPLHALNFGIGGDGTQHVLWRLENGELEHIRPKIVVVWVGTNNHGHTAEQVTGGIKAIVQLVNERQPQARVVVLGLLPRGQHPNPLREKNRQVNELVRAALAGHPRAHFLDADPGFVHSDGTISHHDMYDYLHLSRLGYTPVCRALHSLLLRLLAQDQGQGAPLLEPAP
* hit, by the source's call; nt = no result given. Only some compounds are listed: those with a hit (about 2.7% of all), similar ones and a draw of the others.

SMILES	ARFGAP1 inh	PAFAH1B2 inh	pPAFAH inh	PAFAH2 FP inh	ASAP1 GAP inh	PAFAH1B3 inh
COCCNC(=O)C1(C)CCCN(C(=O)c2cc(C)oc2C)C1 (stereo not drawn)	-2	nt	nt	nt	-1	nt
COc1ccc(/C(N)=N/OC(=O)CSc2ccc(C)cc2)cc1OC	3	64*	5	5	5	1
CN(CC(=O)Nc1ccc(Cl)c(Cl)c1)C1CCCCC1	6	8	nt	0	3	-7
CCC1(C)Cc2ccccc2C(=O)N1 (stereo not drawn)	-14	5	-5	0	2	4
O=C(O)c1cccc(S(=O)(=O)Nc2ccccc2Cl)c1	-8	5	4	3	-3	-4
CCOC(=O)c1c(C)oc2c1c(C=NCC1CCCO1)c(O)c1ccccc12 (stereo not drawn)	-6	4	nt	12	-3	12
COc1ccc(-c2csc(C(O)c3ccc(F)c(OC)c3)n2)cc1 (stereo not drawn)	-6	nt	nt	nt	-1	nt
CC1=CC(C)(C)NC(=S)N1c1ccccc1C	-2	3	2	-1	-21	4
COc1cccc(CN(C)C(=O)[C@@H](Cc2ccccc2)NC(=O)[C@H]2O[C@@H](n3ccc(=O)[nH]c3=O)[C@H](O)[C@@H]2O)c1	5	nt	nt	nt	0	nt
O=C(CN1C(=O)S/C(=C\c2cc(Cl)c(O)c(Cl)c2)C1=O)Nc1ccccc1	-9	1	25*	12	12	15
Cc1cc(O)c(C(=O)/C=C/c2ccc(Cl)cc2)c(=O)o1	1	3	27*	7	-3	9
CCC1CCc2c(sc(NC(=O)c3ccoc3C)c2C(N)=O)C1 (stereo not drawn)	-5	1	25*	2	-11	-4
COc1ccc(/C=C2/SC(=S)N(CC(=O)O)C2=O)cc1OCc1ccc(Cl)cc1	-1	12	-2	-2	12	2
Cc1ccccc1OCCOC(=O)c1cc(S(=O)(=O)N2CCCCC2)ccc1N1CCOCC1	-7	1	8	5	-3	1
O=C(N/C=C/c1ccco1)Nc1cccc(Cl)c1	13	nt	27*	nt	-6	nt
CC(C)C[C@H](NS(=O)(=O)c1ccc(F)cc1F)C(=O)N1CCC[C@H]1C(=O)NCc1ccccc1	8	nt	nt	nt	2	nt
O=C(NCc1ccc2c(c1)OCO2)c1ccc(CS(=O)(=O)Cc2cccc(Cl)c2)o1	13	10	25*	-3	7	5
COc1ccccc1N1CCN(C(=O)c2ccc3c(c2)NC(=O)C(CSCc2ccccc2C)N3)CC1 (stereo not drawn)	nt	nt	25*	nt	nt	nt
O=C(/C=C/[C@H]1O[C@@H](n2ccc(=O)[nH]c2=O)[C@H](O)[C@@H]1O)NCc1cccnc1	-5	nt	nt	nt	5	nt
CCCC(C)NC(=O)COC(=O)c1ccc2c(c1)C(=O)N(Cc1ccco1)C2=O (stereo not drawn)	3	3	25*	-10	-8	6
Cc1ccc(-c2c3c(nc4sc(C(N)=O)c(N)c24)CCC3)cc1	6	-7	28*	0	2	4
O=C(CSc1nnc(-c2ccccc2)n1-c1ccccc1)c1ccc[nH]1	9	13	8	-2	4	4
Cc1cccc(-n2c(-c3ccncc3)n[nH]c2=S)c1C	2	4	30*	-5	6	8
O=C(NC(=S)N1CCN(c2ccc(C(F)(F)F)cc2[N+](=O)[O-])CC1)c1cccs1	9	2	34*	4	0	-3
Cc1ccc(S(=O)(=O)N2[C@@H](c3ccc(C(C)(C)C)cc3)C(C(=O)O)=CC[C@H]2c2ccc(Cl)c(Cl)c2)cc1	-9	76*	19	-6	-14	-8
SMILES	ARFGAP1 inh	PAFAH1B2 inh	pPAFAH inh	PAFAH2 FP inh	ASAP1 GAP inh	PAFAH1B3 inh
CCc1ccc(OC)c(S(=O)(=O)Nc2ccc(Cc3ccncc3)cc2)c1	1	11	26*	0	2	3
O=C(O)C1Nc2ccc(OC(F)(F)F)cc2C2C=CCC12 (stereo not drawn)	nt	nt	61*	nt	nt	nt
COCCN(C(=O)CCc1ccccc1OC)c1nnc(-c2cccnc2)s1	-1	6	25*	6	-1	2
Cc1ccc(C2(C)NC(=O)N(CC(=O)NC(C)c3ccccc3)C2=O)cc1 (stereo not drawn)	5	0	1	2	-4	-2
O=C(NCCc1ccc(Cl)cc1)C1CCCN1C(=O)Nc1ccccc1 (stereo not drawn)	2	26*	1	2	13	8
Cc1ccc(S(=O)(=O)N(C)C)cc1NC(=O)COC(=O)c1sc2cc(Cl)ccc2c1Cl	7	-5	32*	-19	-7	-12
C[C@@H]1CN([C@H](C)CO)C(=O)c2cccc(NC(=O)Nc3ccc(F)cc3)c2O[C@H]1CN(C)C(=O)Nc1ccc(C(F)(F)F)cc1	2	50*	-9	0	8	6
COc1ccccc1/C=C/C(=O)OCC(=O)NNC(=O)c1ccccc1	2	2	18	14	0	17
O=C(NCCCN1CCCC1)C1CCC(=O)N1C1CCCCC1 (stereo not drawn)	5	2	2	0	7	-1
CN1CCN(C(=O)CSc2nc(-c3cccs3)cc(-c3cccs3)c2C#N)CC1	nt	4	28*	19	nt	6
Brc1ccc(CN2CCCc3nc(-c4ccccc4)ccc32)cc1	-2	nt	nt	nt	2	nt
O=C(Nc1ccccc1)OCC1COC(c2ccccc2)(c2ccccc2)O1 (stereo not drawn)	-2	1	nt	-9	-4	-2
O=C(O)C1OCC2(CO1)COC(C(=O)O)OC2 (stereo not drawn)	0	3	nt	-5	11	4
COc1cccc2c(SCC(=O)N/N=C/c3ccc(O)c(O)c3)cc(C)nc12	2	nt	16	nt	2	nt
CC(C)=CC(=O)NCC1CCN(C(=O)C(=O)c2cc3ccccc3o2)CC1	18	nt	nt	nt	-18	nt
O=C1c2ccccc2C(c2nnnn2Cc2ccccc2)N1CCc1c[nH]c2ccccc12 (stereo not drawn)	-11	nt	nt	nt	1	nt
O=C(O)c1cc(-c2ccco2)nn1-c1ccc(Cl)cc1	2	6	nt	9	6	1
CC1(NC(=S)NCCCCCCNC(=S)NC2(C)CCS(=O)(=O)C2)CCS(=O)(=O)C1 (stereo not drawn)	-11	2	2	4	2	5

Source: PubChem (The Scripps Research Institute Molecular Screening Center)
